Data from ChEMBL document CHEMBL1155297, “Synthesis, antimicrobial and antioxidant activities of substituted pyrazoles, isoxazoles, pyrimidine and thioxopyrimidine derivatives” (2009).
Converted amounts (≈) assume the structure as drawn.

Assays:
Format in all cases: functional
[1] = test system: Staphylococcus aureus; test: Antibacterial activity against Staphylococcus aureus NCIM 5021 at 100 ug/disk after 24 hrs by agar disk diffusion method; conditions: NCIM 5021, 24 h, read-out: IZ
Summary of the method: (§1)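 Agar disc diffusion on nutrient agar plates pre-inoculated with each bacterium. Sterile 6 mm filter-paper discs were moistened with compound in DMSO at the stated per-disc amount. Plates were incubated at 37 °C, and the growth-inhibition zone diameter was read after 24 h. Each determination was run in triplicate, and the mean of three independent readings is reported.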

[2] = test system: Staphylococcus aureus; test: Antibacterial activity against Staphylococcus aureus NCIM 5021 at 200 ug/disk after 24 hrs by agar disk diffusion method; conditions: NCIM 5021, 24 h, read-out: IZ; summary of the method: as §1
[3] = test system: Bacillus subtilis; test: Antibacterial activity against Bacillus subtilis NCIM 2063 at 100 ug/disk after 24 hrs by agar disk diffusion method; conditions: NCIM 2063, 24 h, read-out: IZ; summary of the method: as §1
[4] = test system: Bacillus subtilis; test: Antibacterial activity against Bacillus subtilis NCIM 2063 at 200 ug/disk after 24 hrs by agar disk diffusion method; conditions: NCIM 2063, 24 h, read-out: IZ; summary of the method: as §1
[5] = test system: Klebsiella pneumoniae; test: Antibacterial activity against Klebsiella pneumoniae NCIM 2957 at 100 ug/disk after 24 hrs by agar disk diffusion method; conditions: NCIM 2957, 24 h, read-out: IZ; summary of the method: as §1
[6] = test system: Klebsiella pneumoniae; test: Antibacterial activity against Klebsiella pneumoniae NCIM 2957 at 200 ug/disk after 24 hrs by agar disk diffusion method; conditions: NCIM 2957, 24 h, read-out: IZ; summary of the method: as §1
[7] = test system: Proteus vulgaris; test: Antibacterial activity against Proteus vulgaris NCIM 2027 at 100 ug/disk after 24 hrs by agar disk diffusion method; conditions: NCIM 2027, 24 h, read-out: IZ; summary of the method: as §1
[8] = test system: Proteus vulgaris; test: Antibacterial activity against Proteus vulgaris NCIM 2027 at 200 ug/disk after 24 hrs by agar disk diffusion method; conditions: NCIM 2027, 24 h, read-out: IZ; summary of the method: as §1
[9] = test system: Fusarium solani; test: Antifungal activity against Fusarium solani NCIM 1330 at 100 ug/disk after 48 hrs by agar disk diffusion method; conditions: NCIM 1330, 48 h, read-out: IZ
Summary of the method: (§2)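 Fungal disc diffusion on nutrient agar plates pre-inoculated with each fungus. 6 mm sterile paper discs carried the compound in DMSO at the stated amount per disc. Plates were held at 37 °C, and inhibition-zone diameter was measured after 48 h. Values are the mean of three independent triplicate readings.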

[10] = test system: Fusarium solani; test: Antifungal activity against Fusarium solani NCIM 1330 at 200 ug/disk after 48 hrs by agar disk diffusion method; conditions: NCIM 1330, 48 h, read-out: IZ; summary of the method: as §2
[11] = test system: Curvularia lunata; test: Antifungal activity against Curvularia lunata NCIM 716 at 100 ug/disk after 48 hrs by agar disk diffusion method; conditions: NCIM 716, 48 h, read-out: IZ; summary of the method: as §2
[12] = test system: Curvularia lunata; test: Antifungal activity against Curvularia lunata NCIM 716 at 200 ug/disk after 48 hrs by agar disk diffusion method; conditions: NCIM 716, 48 h, read-out: IZ; summary of the method: as §2
[13] = test system: Aspergillus niger; test: Antifungal activity against Aspergillus niger NCIM 596 at 100 ug/disk after 48 hrs by agar disk diffusion method; conditions: NCIM 596, 48 h, read-out: IZ; summary of the method: as §2
[14] = test system: Aspergillus niger; test: Antifungal activity against Aspergillus niger NCIM 596 at 200 ug/disk after 48 hrs by agar disk diffusion method; conditions: NCIM 596, 48 h, read-out: IZ; summary of the method: as §2
[15] = test system: Staphylococcus aureus; test: Antibacterial activity against Staphylococcus aureus NCIM 5021 after 24 hrs by microdilution susceptibility method; conditions: NCIM 5021, 24 h
Summary of the method: (§3)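 MIC by microdilution susceptibility; compounds in DMSO, bacterial suspensions inoculated into wells. Incubation was at 36 °C for 24 h. MIC is the lowest compound concentration showing no turbidity. Chloramphenicol served as reference antibacterial.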

[16] = test system: Bacillus subtilis; test: Antibacterial activity against Bacillus subtilis NCIM 2063 after 24 hrs by microdilution susceptibility method; conditions: NCIM 2063, 24 h; summary of the method: as §3
[17] = test system: Klebsiella pneumoniae; test: Antibacterial activity against Klebsiella pneumoniae NCIM 2957 after 24 hrs by microdilution susceptibility method; conditions: NCIM 2957, 24 h; summary of the method: as §3
[18] = test system: Proteus vulgaris; test: Antibacterial activity against Proteus vulgaris NCIM 2027 after 24 hrs by microdilution susceptibility method; conditions: NCIM 2027, 24 h; summary of the method: as §3
[19] = test system: Fusarium solani; test: Antifungal activity against Fusarium solani NCIM 1330 after 48 hrs by microdilution susceptibility method; conditions: NCIM 1330, 48 h
Summary of the method: (§4)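 Broth microdilution MIC; fungal suspensions were inoculated into wells containing compound dissolved in DMSO. Incubation was at 36 °C for 48 h. MIC was recorded as the lowest concentration with no turbidity. Ketoconazole was the reference antifungal.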

[20] = test system: Curvularia lunata; test: Antifungal activity against Curvularia lunata NCIM 716 after 48 hrs by microdilution susceptibility method; conditions: NCIM 716, 48 h; summary of the method: as §4
[21] = test system: Aspergillus niger; test: Antifungal activity against Aspergillus niger NCIM 596 after 48 hrs by microdilution susceptibility method; conditions: NCIM 596, 48 h; summary of the method: as §4
[22] = test system: Radical scavenging activity; test: Antioxidant activity assessed as DPPH free radical scavenging activity at 100 uM after 20 mins
Summary of the method: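 DPPH scavenging: compound solutions were added to DPPH in dioxane/ethanol and kept at ambient temperature for 20 min. Absorbance was read at 517 nm. The test–control difference was expressed as percent DPPH radical scavenging.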

[23] = Antioxidant activity assessed as nitric oxide production at 100 uM after 120 mins by Griess reagent method
Summary of the method: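 Nitric oxide assay with Griess read-out. At intervals, 0.5 ml of incubation solution was mixed with 0.5 ml Griess reagent (1% sulfanilamide, 0.1% N-naphthylethylenediamine dihydrochloride, 2% o-phosphoric acid in water). The control received an equal amount of solvent and was handled identically.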

MIC [15] | MIC [16] | MIC [17] | MIC [18] | SMILES | zone of inhibition at 100 µg/disc [1] | zone of inhibition at 200 µg/disc [2] | zone of inhibition at 100 µg/disc [3] | zone of inhibition at 200 µg/disc [4] | zone of inhibition at 100 µg/disc [5] | zone of inhibition at 200 µg/disc [6] | zone of inhibition at 100 µg/disc [7] | zone of inhibition at 200 µg/disc [8] | zone of inhibition at 100 µg/disc [9] | zone of inhibition at 200 µg/disc [10] | zone of inhibition at 100 µg/disc [11] | zone of inhibition at 200 µg/disc [12] | zone of inhibition at 100 µg/disc [13] | zone of inhibition at 200 µg/disc [14] | inhibition [22] | inhibition [23] | also measured
25 µg/mL (≈ 52.6 µM) | 25 µg/mL (≈ 52.6 µM) | 50 µg/mL (≈ 105 µM) | 50 µg/mL (≈ 105 µM) | NC1=NN=C(N)C1C(CS(=O)(=O)c1ccc(Cl)cc1)S(=O)(=O)c1ccc(Cl)cc1 (stereo unspecified) | 34 mm | 36 mm | 35 mm | 37 mm | 30 mm | 32 mm | 31 mm | 33 mm | 35 mm | 39 mm | 34 mm | 38 mm | 32 mm | 35 mm | 92.4% | 92.4% | MIC [19]: 200 µg/mL (≈ 421 µM); MIC [20]: 100 µg/mL (≈ 210 µM); MIC [21]: 100 µg/mL (≈ 210 µM)
50 µg/mL (≈ 105 µM) | 50 µg/mL (≈ 105 µM) | 100 µg/mL (≈ 210 µM) | 100 µg/mL (≈ 210 µM) | N=C1ON=C(N)C1C(CS(=O)(=O)c1ccc(Cl)cc1)S(=O)(=O)c1ccc(Cl)cc1 (stereo unspecified) | 32 mm | 33 mm | 31 mm | 34 mm | 26 mm | 29 mm | 28 mm | 30 mm | 33 mm | 35 mm | 31 mm | 33 mm | 29 mm | 32 mm | 94.5% | 95.4% | MIC [19]: 100 µg/mL (≈ 210 µM); MIC [20]: 50 µg/mL (≈ 105 µM); MIC [21]: 50 µg/mL (≈ 105 µM)
100 µg/mL (≈ 248 µM) | 100 µg/mL (≈ 248 µM) | 100 µg/mL (≈ 248 µM) | 100 µg/mL (≈ 248 µM) | NC1=NN=C(N)C1C(CC(=O)c1ccc(Cl)cc1)C(=O)c1ccc(Cl)cc1 (stereo unspecified) | 31 mm | 33 mm | 28 mm | 32 mm | 28 mm | 30 mm | 25 mm | 28 mm | 33 mm | 37 mm | 34 mm | 36 mm | 32 mm | 33 mm | 91.7% | 90.7% | MIC [19]: 200 µg/mL (≈ 496 µM); MIC [20]: 200 µg/mL (≈ 496 µM); MIC [21]: 200 µg/mL (≈ 496 µM)
– | – | – | – | CC(=O)N1CCN(c2ccc(OCC3COC(Cn4ccnc4)(c4ccc(Cl)cc4Cl)O3)cc2)CC1 (stereo unspecified) [KETOCONAZOLE] | – | – | – | – | – | – | – | – | 38 mm | 42 mm | 41 mm | 44 mm | 36 mm | 39 mm | – | – | MIC [19]: 12.5 µg/mL (≈ 23.5 µM); MIC [20]: 6.25 µg/mL (≈ 11.8 µM); MIC [21]: 6.25 µg/mL (≈ 11.8 µM)
50 µg/mL (≈ 124 µM) | 50 µg/mL (≈ 124 µM) | 100 µg/mL (≈ 247 µM) | 200 µg/mL (≈ 495 µM) | N=C1ON=C(N)C1C(CC(=O)c1ccc(Cl)cc1)C(=O)c1ccc(Cl)cc1 (stereo unspecified) | 29 mm | 32 mm | 28 mm | 30 mm | 25 mm | 27 mm | 25 mm | 26 mm | 33 mm | 35 mm | 32 mm | 34 mm | 26 mm | 28 mm | 89.6% | 90.3% | MIC [19]: 100 µg/mL (≈ 247 µM); MIC [20]: 100 µg/mL (≈ 247 µM); MIC [21]: 100 µg/mL (≈ 247 µM)
– | – | – | – | NC1=NC(=O)N=C(N)C1C(CS(=O)(=O)c1ccccc1)S(=O)(=O)c1ccccc1 (stereo unspecified) | 18 mm | 20 mm | 16 mm | 19 mm | 16 mm | 18 mm | 14 mm | 16 mm | 14 mm | 19 mm | 18 mm | 21 mm | 15 mm | 18 mm | 28.8% | 29.7% | –
– | – | – | – | NC1=NN=C(N)C1C(CC(=O)c1ccccc1)C(=O)c1ccccc1 (stereo unspecified) | 27 mm | 30 mm | 29 mm | 31 mm | 27 mm | 29 mm | 23 mm | 26 mm | 31 mm | 33 mm | 30 mm | 32 mm | 29 mm | 30 mm | 73.7% | 71.7% | –
– | – | – | – | NC1=NC(=S)N=C(N)C1C(CS(=O)(=O)c1ccc(Cl)cc1)S(=O)(=O)c1ccc(Cl)cc1 (stereo unspecified) | 25 mm | 27 mm | 23 mm | 25 mm | 20 mm | 22 mm | 21 mm | 23 mm | 22 mm | 25 mm | 25 mm | 28 mm | 20 mm | 23 mm | 47.9% | 48.5% | –

SMILES | MIC [15] | MIC [16] | MIC [17] | MIC [18] | zone of inhibition at 100 µg/disc [1] | zone of inhibition at 200 µg/disc [2] | zone of inhibition at 100 µg/disc [3] | zone of inhibition at 200 µg/disc [4] | zone of inhibition at 100 µg/disc [5] | zone of inhibition at 200 µg/disc [6] | zone of inhibition at 100 µg/disc [7] | zone of inhibition at 200 µg/disc [8] | zone of inhibition at 100 µg/disc [9] | zone of inhibition at 200 µg/disc [10] | zone of inhibition at 100 µg/disc [11] | zone of inhibition at 200 µg/disc [12] | zone of inhibition at 100 µg/disc [13] | zone of inhibition at 200 µg/disc [14] | inhibition [22] | inhibition [23] | also measured
O=C(N[C@H](CO)[C@H](O)c1ccc([N+](=O)[O-])cc1)C(Cl)Cl [CHLORAMPHENICOL] | 6.25 µg/mL (≈ 19.3 µM) | 6.25 µg/mL (≈ 19.3 µM) | 12.5 µg/mL (≈ 38.7 µM) | 12.5 µg/mL (≈ 38.7 µM) | 35 mm | 41 mm | 38 mm | 44 mm | 37 mm | 42 mm | 42 mm | 45 mm | – | – | – | – | – | – | – | – | –
